Compound activity: PubChem, The Scripps Research Institute Molecular Screening Center
TAAR1 agonist: agonists of human TAAR1. CHO RD-HGA16 TAAR1, Fluo-8 calcium fluorescence; vehicle wells 0%, saturating PEA agonist 100%. activation, % at 3 µM. 360,000 tested, 0.99% active;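 active = activation above the mean activation of all test compounds in the run plus 3 SD, cut at about 38% in these data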
Target sequence (Q96RJ0 whole entry, looked up): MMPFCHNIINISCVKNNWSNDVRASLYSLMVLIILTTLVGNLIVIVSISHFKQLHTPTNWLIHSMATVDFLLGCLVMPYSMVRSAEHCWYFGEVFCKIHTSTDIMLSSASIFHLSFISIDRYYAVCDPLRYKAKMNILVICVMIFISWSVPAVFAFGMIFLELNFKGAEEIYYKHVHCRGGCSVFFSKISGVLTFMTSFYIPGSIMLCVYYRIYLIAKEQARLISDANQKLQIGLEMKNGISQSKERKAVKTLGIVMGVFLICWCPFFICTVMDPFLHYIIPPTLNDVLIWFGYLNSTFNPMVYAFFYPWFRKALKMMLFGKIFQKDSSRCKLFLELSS
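Test system: RD-HGA16 (CHO) cells co-expressing Gα16 and hTAAR1 / Benchmarks: DMSO vehicle as 0%, PEA at EC100 as 100% / Repeats: no replicates (n 1) / Measure: % activation from peak over basal fluorescence ratio, DMSO-to-PEA scaled / Timing: 17-24 h plating, Fluo-8 75 min 37 °C, 30 min RT / Technique: kinetic Fluo-8 calcium fluorescence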
core dimer inh: blocks dimerization of HCV core protein | TR-FRET GST/Flag-core106 dimerization, 1536-well | inhibition, % at 5 µM | 300,000 tested, 0.33% active | AID 1899;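 active = inhibition above the mean of all tested compounds plus 3 SD, set per screening campaign, cut at about 45% in these data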
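System – GST-tagged and Flag-tagged HCV core protein residues 1-106 · Repeats – one well for each compound · Technique – TR-FRET 671 and 617 nm emission · Doses – one concentration, 5 µM, in 0.5% DMSO · Times – 4 h, 22.5 °C incubation · Also added – Eu donor and XL665 acceptor anti-tag antibodies · Measure – percent inhibition of core106 dimerization signal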
HCV NS3 hel inh: HCV NS3 helicase inhibition | AID 1800 | inhibition, % at 10.9 µM | NS3 helicase DNA unwinding, Cy5 molecular beacon fluorescence | 290,000 tested, 0.56% active;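 active = inhibition above the mean of all tested compounds plus 3 SD, set per campaign, cut at about 35% in these data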;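 note: 0% = DMSO wells and 100% = thioflavine S control wells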
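System: Hepatitis C virus NS3 helicase domain fragment enzyme | Reagent: Annealed dual-labelled DNA beacon duplex, ATP-started | Compound dosing: 10.9 µM single point, 0.8% DMSO | Incubation: 1 h reaction at 25 °C, ATP-initiated | Technique: Cy5 fluorescence | Evaluation: Percent inhibition from t60/t0 fluorescence ratio | Benchmarks: Low DMSO, high thioflavine S at 110 µM | Replication: Singlicate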
rCAG RNA binder: r(CAG) repeat RNA binding | TO-PRO-1 dye displacement fluorescence | inhibition, % at 3 µM | 370,000 tested, 1.3% active | AID 651821;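 active = inhibition above the plate cutoff, the mean of all test compounds on that plate plus 3 SD, cut at about 35% in these data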;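 note: 0% = DMSO alone and 100% = 100 µM mitoxantrone as full dye displacement; higher means more dye released from RNA so lower well fluorescence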
TAAR1 antag: antagonists of human TAAR1; CHO RD-HGA16 TAAR1, Fluo-8 calcium fluorescence, antagonist; inhibition, % at 3 µM; 360,000 tested, 1.5% active;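 active = inhibition above a per-plate cutoff, the mean inhibition of test compounds on that plate plus 3 SD, cut at about 49% in these data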;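 note: 0% = DMSO plus EC80 beta-PEA response and 100% = DMSO alone without agonist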
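Material: CHO RD-HGA16 cells bearing hTAAR1; compound dosing: one-point dosing, 3 µM nominal final; schedule: dye loading 75 min at 37 °C, then 30 min room temperature; measured by: calcium fluorescence with Fluo-8; control set: vehicle and agonist controls; replication: n of 1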
rCAG binder conf: r(CAG) RNA repeat binding, confirmation; shares compounds with rCAG RNA binder; TO-PRO-1 dye displacement fluorescence; inhibition, % at 3 µM; 4,300 tested, 70% active; AID 652065;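 active = inhibition above a per-plate cutoff, the mean inhibition of sample wells plus 3 SD, cut at about 35% in these data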;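 note: loss of TO-PRO-1 fluorescence as compound displaces dye from 1x1 AA loop RNA; 0% = DMSO only wells and 100% = 100 µM mitoxantrone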
DNA CAG counter: DNA CAG dye complex inhibition counter-screen; inhibition, % at 3 µM; shares compounds with rCAG RNA binder; d(CAG) DNA oligo TO-PRO-1 dye displacement, fluorescence; 4,300 tested, 94% active;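 active = inhibition above its plate's cutoff, the mean test-well inhibition plus 3 SD, cut at about 4.8% in these data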;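 note: 0% = DNA dye mix with DMSO and 100% = 100 µM mitoxantrone; hits displace the dye from DNA and so lower well fluorescence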
An asterisk follows results filed as active; . = no result shown. Hits are enriched below; roughly 3.7% of the tested compounds scored in any of these assays.

SMILES | TAAR1 agonist | core dimer inh | HCV NS3 hel inh | rCAG RNA binder | TAAR1 antag | rCAG binder conf | DNA CAG counter
CC1(C(=O)NS(=O)(=O)c2ccccc2Cl)CCN1C(=O)CCc1ccc(Cl)cc1Cl (stereo not drawn) | 4.9 | . | . | 46.5* | -9.1 | 36.1* | 7.3*
Cc1ccc(C)c(NC(=O)C2CCCN2S(=O)(=O)c2cccnc2)c1 (stereo not drawn) | . | . | . | -1.2 | . | . | .
COc1cccc(-c2nn(-c3ccccc3)cc2/C=C(/NC(=O)c2ccccc2)C(=O)O)c1 | 0.0 | 4.2 | 15.7 | 38.2* | 0.4 | 38.3* | 9.2*
CC1(c2nnnn2C2CCCCC2)CCCC(=O)N1CCc1ccc(O)cc1 (stereo not drawn) | . | . | . | 6.1 | . | . | .
O=C(O)c1ccc(/C=N/NC(=O)c2ccc(CN3c4cccc5cccc(c45)S3(=O)=O)cc2)cc1 | 0.1 | 11.0 | -4.0 | 67.1* | -9.9 | 67.8* | 30.5*
Cc1[nH]c2ccccc2c1CC(=O)Nc1ccc(Nc2cccnc2)c(-c2ccc(F)c(F)c2)c1 | 2.6 | . | . | 9.3 | 30.1 | . | .
N#Cc1c(-c2ccc(Cl)cc2)cc(-c2ccccc2)nc1SCC(=O)O | -1.5 | 16.5 | 21.7 | 76.0* | 31.8 | 83.6* | 53.0*
CCN1CCN(C(=O)CCCCCn2c(=O)[nH]c3cc(C(=O)OC)ccc3c2=O)CC1 | 0.4 | 3.5 | 1.5 | -9.5 | 1.2 | . | .
O=C(NCCc1ccccc1)OCc1cn(Cc2ccc(C(F)(F)F)cc2)nn1 | . | . | . | -2.3 | . | . | .
O=C(CSc1nc2nc3c(cc2c(=O)n1-c1ccccc1)CCCC3)Nc1cccc2ccccc12 | 0.4 | -13.8 | -2.3 | 14.1 | -12.7 | . | .
Cc1cc(S(=O)(=O)Nc2nc(CN3CCOCC3)nc3sc4c(c23)CCC4)ccc1F | 1.1 | . | . | 53.7* | -10.8 | 49.3* | 13.8*
Cc1ccc(Cc2cnc(NC(=O)c3ccco3)s2)cc1 | 2.4 | -6.0 | -11.1 | -1.5 | -1.2 | . | .
Cc1ccc(C)c(NC(=O)NNC(=O)c2cc3ccccc3cc2O)c1 | 1.7 | -7.5 | 11.3 | 34.8* | -17.1 | 27.7 | 9.0*
COc1ccc([C@H]2C(C(=O)O)=C[C@@H](CC3CCCC3)N2S(=O)(=O)c2ccc(C)cc2)cc1OC | -0.5 | . | . | 56.4* | 0.9 | 52.2* | 16.8*
O=C(CN1C(=O)S/C(=C\C=C\c2ccccc2)C1=O)Nc1ccc(C(=O)O)cc1 | 7.7 | 8.8 | -10.3 | 54.4* | -8.8 | 46.3* | 17.7*
Cn1nc(N)c2c(-c3ccc(Cl)cc3)c(C#N)c(N)nc21 | 0.2 | -19.6 | -9.9 | -3.5 | -0.6 | . | .
CCCc1nn2c(=O)c(C(c3cccc(Cl)c3)c3c(O)nc4sc(CCC)nn4c3=O)c(O)nc2s1 | 1.8 | 44.6 | 17.3 | 38.6* | 7.8 | 50.7* | 15.6*
CC(=O)Nc1ccc(NC(=O)C(C)OC(=O)c2ccc(S(=O)(=O)N3CCCCC3)cc2)cc1 (stereo not drawn) | 1.6 | . | . | 1.0 | -6.0 | . | .
Cc1cc(C(C#N)c2ccc(Cl)cc2)c(Cl)cc1NC(=O)c1cc(I)cc(I)c1O (stereo not drawn) | 2.1 | 18.1 | . | 72.8* | -0.7 | 92.5* | 78.5*
COc1ccc(OC)c(S(=O)(=O)N2CCC(c3cn4ccccc4n3)CC2)c1 | . | . | . | 7.2 | . | . | .
CCCc1cc(=O)[nH]c(SCC(=O)Nc2ccc(C)c(S(=O)(=O)N3CCCCC3)c2)n1 | -3.3 | . | . | 42.0* | -30.0 | 36.5* | 10.2*
O=C1C(Cl)=C(NS(=O)(=O)c2ccc([N+](=O)[O-])cc2)C(=O)c2ccccc21 | 0.7 | -7.8 | 11.5 | 38.2* | -7.2 | 23.6 | 5.3*
COc1ccc(-c2csc(NC(=O)c3ccccc3F)c2C(=O)O)cc1 | 5.5 | 6.9 | 4.0 | 48.1* | -19.5 | 32.3 | 6.1*
O=C(CSc1nnc(-c2cccs2)n1Cc1ccco1)Nc1ccc(Oc2ccccc2)cc1 | . | . | . | 8.2 | . | . | .
CC(C)(C)c1ccc(OCC(=O)Nc2ccc(C(=O)Nc3ccccc3C(=O)O)cc2)cc1 | -1.4 | 8.9 | 29.9 | 42.6* | -46.4 | 88.2* | 67.3*
COc1ccc(-c2csc(Nc3ccc(S(=O)(=O)Nc4cc(OC)nc(OC)n4)cc3)n2)cc1 | -1.3 | 18.2 | -8.4 | 89.7* | 34.3 | 89.5* | 56.5*
